Test results published in ChEMBL document CHEMBL5678805, “Intermittent administration of MEK inhibitor GDC-0973 plus PI3K inhibitor GDC-0941 triggers robust apoptosis and tumor growth inhibition” (Cancer Res, 2012).
The source made the active and inactive calls. No cut-off for these calls is given here.

Key:
[1] = Inhibition of AMPK (unknown origin); set-up: species or system Homo sapiens
Aurora kinase A = Aurora kinase A (Homo sapiens, UniProt O14965); assay: Inhibition of AuroraA (unknown origin)
[2] = target: Receptor tyrosine-protein kinase erbB-2 (Homo sapiens, UniProt P04626); assay: Inhibition of ErbB2 (unknown origin)
[3] = target: Mitogen-activated protein kinase 3 (Homo sapiens, UniProt P27361); assay: Inhibition of ERK1 (unknown origin)
[4] = target: Fibroblast growth factor receptor 3 (Homo sapiens, UniProt P22607); assay: Inhibition of FGFR3 (unknown origin)
[5] = target: G protein-coupled receptor kinase 5 (Homo sapiens, UniProt P34947); assay: Inhibition of GRK5 (unknown origin)
[6] = target: Tyrosine-protein kinase JAK2 (Homo sapiens, UniProt O60674); assay: Inhibition of JAK2 (unknown origin)
[7] = target: Mast/stem cell growth factor receptor Kit (Homo sapiens, UniProt P10721); assay: Inhibition of Kit (unknown origin)
[8] = target: Ribosomal protein S6 kinase alpha-5 (Homo sapiens, UniProt O75582); assay: Inhibition of MSK1 (unknown origin)
[9] = target: Platelet-derived growth factor receptor beta (Homo sapiens, UniProt P09619); assay: Inhibition of PDGFR beta (unknown origin)
[10] = target: Serine/threonine-protein kinase pim-3 (Homo sapiens, UniProt Q86V86); assay: Inhibition of PIM3 (unknown origin)
[11] = target: Proto-oncogene tyrosine-protein kinase Src (Homo sapiens, UniProt P12931); assay: Inhibition of SRC (unknown origin)
[12] = target: Serine/threonine-protein kinase 24 (Homo sapiens, UniProt Q9Y6E0); assay: Inhibition of STK24 (unknown origin)
MOLM-13 = assay: Antitumor activity against human MOLM-13 cells harboring FLT3 Y599_D600insFDFREYE and c-Cbl E366_Q409del mutant xenografted in mouse assessed as tumor growth inhibition at 5 mg/kg, po; assay type: functional; conditions: MOLM-13, read-out: TGI
In short: (§1)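 Human tumor xenografts in mice were dosed orally at the indicated mg/kg. Tumor volume was measured with calipers as (L×W×W)/2. %TGI = 100 × [1 − (AUC treatment/d)/(AUC vehicle/d)], using the area under the fitted tumor-growth curve per day for each dose group relative to vehicle.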

[13] = Antitumor activity against human A2058-X1 cells harboring BRAF V600E/PTEN L112Q/V175/TP53 V274F mutant xenografted in mouse assessed as tumor growth inhibition at 2.5 mg/kg, po; assay type: functional; conditions: A2058-X1, read-out: TGI
In short: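 Single-agent dose ranging in human tumor xenograft mice at 2.5, 5 or 10 mg/kg oral. Tumor volume was measured by caliper as (L×W×W)/2. %TGI = 100×[1 − AUC(treatment/d)/AUC(vehicle/d)] from the fitted growth curve per dose group, relative to vehicle.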

NCI-H520 = assay: Antitumor activity against human NCI-H520 cells harboring TP53 W146 and CDKN2A G G45 mutant xenografted in mouse assessed as tumor growth inhibition at 10 mg/kg, po; assay type: functional; conditions: read-out: TGI; in short: as §1
CWR22R = assay: Antitumor activity against human 22Rv1 cells harboring PIK3CA Q546R/TP53 Q331R mutant xenografted in mouse assessed as tumor growth inhibition at 10 mg/kg, po; assay type: functional; conditions: read-out: TGI
A375.X1 = assay: Antitumor activity against human A375.X1 cells xenografted in po dosed mouse assessed as reduction in ERK phosphorylation administered for 3 days and measured at 2 to 24 hrs by Western blot analysis; assay type: functional, organism-based; conditions: dose 1-10 mg/kg, time 74-96 hrs
In short: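 A375.X1 xenograft mice were dosed orally at 1, 3, 5 or 10 mg/kg once daily for 3 days. Tumors were collected 2, 8 and 24 h after the last dose, pulverized frozen and resolved by 4–12% SDS-PAGE. p-ERK1/2 and t-ERK1/2 were measured by Western blot and quantified by band intensity, relative to vehicle-treated mice (0 h).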

[14] = Antiproliferative activity against human Mel 928 cells assessed reduction in cell viability incubated for 4 days in presence of 4-(2-(1H-indazol-4-yl)-6-((4-(methylsulfonyl)piperazin-1-yl)methyl)thieno[3,2-d]pyrimidin-4-yl)morpholine by celltiter-glo assay; assay type: functional; conditions: time 4 day
In short: (§2)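 4-day CellTiter-Glo viability read-out on melanoma lines, cells exposed to increasing concentrations of each inhibitor alone and in combination.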

COLO-829 = assay: Antiproliferative activity against human COLO-829 cells assessed reduction in cell viability incubated for 4 days in presence of 4-(2-(1H-indazol-4-yl)-6-((4-(methylsulfonyl)piperazin-1-yl)methyl)thieno[3,2-d]pyrimidin-4-yl)morpholine by celltiter-glo assay; assay type: functional; conditions: time 4 day; in short: as §2
A2058 [15] = assay: Antitumor activity against human A2058 cells xenografted in mouse assessed as decrease in pS6 level at 5 mg/kg, po administered for 4 days and measured after 2 hrs in presence of 4-(2-(1H-indazol-4-yl)-6-((4-(methylsulfonyl)piperazin-1-yl)methyl)thieno[3,2-d]pyrimidin-4-yl)morpholine; assay type: functional, organism-based; conditions: time 98.0 hrs
A-375 = assay: Antitumor activity against human A-375 cells xenografted in mouse assessed as decrease in pS6 level at 5 mg/kg, po administered for 4 days and measured after 2 hrs in presence of 4-(2-(1H-indazol-4-yl)-6-((4-(methylsulfonyl)piperazin-1-yl)methyl)thieno[3,2-d]pyrimidin-4-yl)morpholine; assay type: functional, organism-based; conditions: time 98.0 hrs
DLD-1 = assay: Antitumor activity against human DLD-1 cells xenografted in mouse assessed as tumor growth inhibition at 3 mg/kg, po administered once a day for 21 days; assay type: functional; conditions: DLD-1, 504 h, time 21 day, read-out: TGI
In short: (§3)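 Human tumor xenografts in mice. Drugs given orally, as single agents or combined with the PI3K inhibitor. Schedules were daily (QD) or every third day (Q3D) over 21 days. Tumor volume was measured by caliper as (L×W×W)/2. %TGI = 100×[1 − AUC(treatment/d)/AUC(vehicle/d)] from fitted growth curves, with group means. Tumor lysates were immunoblotted for pS6.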

888-mel [16] = assay: Inhibition of ERK phosphorylation in human 888-mel cells incubated for 24 hrs by immunoblotting analysis; assay type: cell-based
888-mel [17] = assay: Induction of apoptosis in human 888-mel cells assessed as increase in cleaved PARP level incubated for 24 hrs in presence of 4-(2-(1H-indazol-4-yl)-6-((4-(methylsulfonyl)piperazin-1-yl)methyl)thieno[3,2-d]pyrimidin-4-yl)morpholine by immunoblotting analysis; assay type: functional, cell-based
A2058 [18] = assay: Antitumor activity against human A2058 cells harboring BRAF V600E/PTEN deletion mutant xenografted in mouse assessed as increase in Bims level at 15 mg/kg, po administered every third day for 21 days and measured after 8 hrs post dose in presence of 4-(2-(1H-indazol-4-yl)-6-((4-(methylsulfonyl)piperazin-1-yl)methyl)thieno[3,2-d]pyrimidin-4-yl)morpholine by Western blot analysis; assay type: functional, organism-based; conditions: time 512.0 hrs
A2058 [19] = assay: Antitumor activity against human A2058 cells harboring BRAF V600E/PTEN deletion mutant xenografted in mouse assessed as suppression of S6 phosphorylation at 15 mg/kg, po administered every third day for 21 days and measured after 72 hrs post dose in presence of 4-(2-(1H-indazol-4-yl)-6-((4-(methylsulfonyl)piperazin-1-yl)methyl)thieno[3,2-d]pyrimidin-4-yl)morpholine by Western blot analysis; assay type: functional, organism-based; conditions: time 576.0 hrs; in short: as §3

Sequence of Platelet-derived growth factor receptor beta (P09619 whole entry): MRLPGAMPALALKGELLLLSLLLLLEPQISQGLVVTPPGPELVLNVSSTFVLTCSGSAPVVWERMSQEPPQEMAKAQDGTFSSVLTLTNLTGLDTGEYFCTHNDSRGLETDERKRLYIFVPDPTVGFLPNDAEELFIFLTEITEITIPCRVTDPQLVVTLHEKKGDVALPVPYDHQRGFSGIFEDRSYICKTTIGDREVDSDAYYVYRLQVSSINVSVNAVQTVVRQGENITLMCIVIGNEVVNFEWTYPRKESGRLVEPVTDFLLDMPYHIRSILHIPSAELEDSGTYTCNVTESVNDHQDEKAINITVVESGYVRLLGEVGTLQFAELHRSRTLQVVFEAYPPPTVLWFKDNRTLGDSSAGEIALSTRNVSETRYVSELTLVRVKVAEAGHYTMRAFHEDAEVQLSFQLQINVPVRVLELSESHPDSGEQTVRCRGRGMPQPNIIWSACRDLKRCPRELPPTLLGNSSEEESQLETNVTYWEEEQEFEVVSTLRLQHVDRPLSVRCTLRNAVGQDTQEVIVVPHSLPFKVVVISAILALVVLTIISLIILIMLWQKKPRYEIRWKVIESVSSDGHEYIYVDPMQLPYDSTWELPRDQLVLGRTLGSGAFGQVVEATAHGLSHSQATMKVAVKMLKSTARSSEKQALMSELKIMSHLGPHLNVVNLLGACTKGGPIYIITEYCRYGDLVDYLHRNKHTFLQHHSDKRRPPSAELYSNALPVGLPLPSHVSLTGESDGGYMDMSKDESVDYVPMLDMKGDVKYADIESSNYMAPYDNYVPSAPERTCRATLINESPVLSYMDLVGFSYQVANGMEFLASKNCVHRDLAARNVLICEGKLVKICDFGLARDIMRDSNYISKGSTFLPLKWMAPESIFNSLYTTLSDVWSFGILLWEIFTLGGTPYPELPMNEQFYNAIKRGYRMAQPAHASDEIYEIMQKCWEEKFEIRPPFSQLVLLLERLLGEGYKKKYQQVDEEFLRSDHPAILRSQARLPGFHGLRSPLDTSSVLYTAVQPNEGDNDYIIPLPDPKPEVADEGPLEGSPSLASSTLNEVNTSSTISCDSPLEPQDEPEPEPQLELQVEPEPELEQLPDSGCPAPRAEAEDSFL
Sequence of Mitogen-activated protein kinase 3 (P27361 whole entry): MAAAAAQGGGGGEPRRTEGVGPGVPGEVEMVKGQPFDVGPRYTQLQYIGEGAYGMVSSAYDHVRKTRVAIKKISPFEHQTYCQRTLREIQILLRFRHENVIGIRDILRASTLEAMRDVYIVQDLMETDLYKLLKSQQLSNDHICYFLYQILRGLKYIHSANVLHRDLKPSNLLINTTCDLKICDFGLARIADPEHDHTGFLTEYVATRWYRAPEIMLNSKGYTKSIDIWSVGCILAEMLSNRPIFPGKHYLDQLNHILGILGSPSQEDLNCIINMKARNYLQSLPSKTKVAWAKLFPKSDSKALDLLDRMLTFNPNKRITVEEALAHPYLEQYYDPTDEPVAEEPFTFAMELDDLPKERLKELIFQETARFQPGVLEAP
Sequence of Fibroblast growth factor receptor 3 (P22607 whole entry): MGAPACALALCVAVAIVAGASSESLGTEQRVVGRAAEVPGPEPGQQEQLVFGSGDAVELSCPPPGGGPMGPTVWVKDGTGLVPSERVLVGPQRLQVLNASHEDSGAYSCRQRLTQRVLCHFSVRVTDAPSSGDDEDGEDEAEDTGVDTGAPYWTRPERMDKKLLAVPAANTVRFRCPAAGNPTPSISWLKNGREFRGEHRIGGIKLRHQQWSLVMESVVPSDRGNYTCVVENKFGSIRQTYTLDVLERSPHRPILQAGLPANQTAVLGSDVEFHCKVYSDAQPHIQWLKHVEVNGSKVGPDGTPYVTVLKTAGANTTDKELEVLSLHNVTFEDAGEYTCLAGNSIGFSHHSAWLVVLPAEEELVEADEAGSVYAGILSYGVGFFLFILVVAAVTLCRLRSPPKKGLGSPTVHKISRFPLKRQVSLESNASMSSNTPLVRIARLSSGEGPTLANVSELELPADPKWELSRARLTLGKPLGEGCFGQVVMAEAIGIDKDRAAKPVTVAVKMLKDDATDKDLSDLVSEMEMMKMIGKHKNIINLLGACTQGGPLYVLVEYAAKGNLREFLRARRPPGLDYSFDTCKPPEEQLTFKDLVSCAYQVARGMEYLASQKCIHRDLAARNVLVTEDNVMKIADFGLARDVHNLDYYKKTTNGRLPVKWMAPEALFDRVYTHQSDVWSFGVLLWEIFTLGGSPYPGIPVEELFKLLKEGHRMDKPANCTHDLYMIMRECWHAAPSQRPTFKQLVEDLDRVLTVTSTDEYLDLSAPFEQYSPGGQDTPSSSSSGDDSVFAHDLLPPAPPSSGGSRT
Sequence of Mast/stem cell growth factor receptor Kit (P10721 whole entry): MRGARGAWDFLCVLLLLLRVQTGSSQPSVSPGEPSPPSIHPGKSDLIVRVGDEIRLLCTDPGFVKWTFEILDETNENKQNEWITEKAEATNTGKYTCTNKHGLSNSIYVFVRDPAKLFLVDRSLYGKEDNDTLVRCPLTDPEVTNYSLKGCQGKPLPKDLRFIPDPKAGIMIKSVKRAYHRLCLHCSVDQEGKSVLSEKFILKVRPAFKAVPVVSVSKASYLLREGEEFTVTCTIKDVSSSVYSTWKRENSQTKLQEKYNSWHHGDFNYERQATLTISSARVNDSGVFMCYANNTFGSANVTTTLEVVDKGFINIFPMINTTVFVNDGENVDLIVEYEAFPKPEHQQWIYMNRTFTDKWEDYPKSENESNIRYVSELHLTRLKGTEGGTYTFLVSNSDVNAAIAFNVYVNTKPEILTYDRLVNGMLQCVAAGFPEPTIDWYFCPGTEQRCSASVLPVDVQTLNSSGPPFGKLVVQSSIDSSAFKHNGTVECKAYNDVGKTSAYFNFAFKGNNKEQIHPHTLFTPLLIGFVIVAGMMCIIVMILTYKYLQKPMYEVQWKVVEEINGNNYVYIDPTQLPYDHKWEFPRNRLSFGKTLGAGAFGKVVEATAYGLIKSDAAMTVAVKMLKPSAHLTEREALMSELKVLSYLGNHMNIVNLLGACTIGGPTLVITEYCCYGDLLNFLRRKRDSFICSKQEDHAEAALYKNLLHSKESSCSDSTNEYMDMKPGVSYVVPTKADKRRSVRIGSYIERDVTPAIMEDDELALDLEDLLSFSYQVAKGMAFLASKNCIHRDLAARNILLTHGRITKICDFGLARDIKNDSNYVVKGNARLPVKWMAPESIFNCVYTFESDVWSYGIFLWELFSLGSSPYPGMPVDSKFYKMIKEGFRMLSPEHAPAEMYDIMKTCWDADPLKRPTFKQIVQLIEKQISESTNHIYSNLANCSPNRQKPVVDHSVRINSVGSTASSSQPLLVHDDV
Sequence of Ribosomal protein S6 kinase alpha-5 (O75582 whole entry): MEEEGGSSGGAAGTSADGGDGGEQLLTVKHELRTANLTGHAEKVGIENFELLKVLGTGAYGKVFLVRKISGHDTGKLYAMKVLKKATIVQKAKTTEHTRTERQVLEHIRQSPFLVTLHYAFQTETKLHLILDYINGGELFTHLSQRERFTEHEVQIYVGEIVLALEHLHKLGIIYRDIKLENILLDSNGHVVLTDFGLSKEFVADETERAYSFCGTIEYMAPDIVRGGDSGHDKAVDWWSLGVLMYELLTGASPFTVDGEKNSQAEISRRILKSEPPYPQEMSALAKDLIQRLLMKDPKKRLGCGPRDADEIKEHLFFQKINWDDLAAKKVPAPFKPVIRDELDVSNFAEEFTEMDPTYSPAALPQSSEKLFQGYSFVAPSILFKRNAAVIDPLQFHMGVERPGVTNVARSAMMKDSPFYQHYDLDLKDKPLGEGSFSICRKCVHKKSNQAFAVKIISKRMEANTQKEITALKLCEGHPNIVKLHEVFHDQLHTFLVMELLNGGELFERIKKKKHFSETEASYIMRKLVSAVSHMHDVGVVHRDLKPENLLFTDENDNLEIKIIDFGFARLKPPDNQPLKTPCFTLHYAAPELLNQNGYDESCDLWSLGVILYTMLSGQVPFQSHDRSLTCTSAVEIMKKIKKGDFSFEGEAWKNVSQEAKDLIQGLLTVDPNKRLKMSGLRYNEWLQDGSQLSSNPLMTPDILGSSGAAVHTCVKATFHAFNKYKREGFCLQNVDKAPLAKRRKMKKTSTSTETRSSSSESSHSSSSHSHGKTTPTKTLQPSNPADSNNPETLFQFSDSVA
Sequence of G protein-coupled receptor kinase 5 (P34947 whole entry): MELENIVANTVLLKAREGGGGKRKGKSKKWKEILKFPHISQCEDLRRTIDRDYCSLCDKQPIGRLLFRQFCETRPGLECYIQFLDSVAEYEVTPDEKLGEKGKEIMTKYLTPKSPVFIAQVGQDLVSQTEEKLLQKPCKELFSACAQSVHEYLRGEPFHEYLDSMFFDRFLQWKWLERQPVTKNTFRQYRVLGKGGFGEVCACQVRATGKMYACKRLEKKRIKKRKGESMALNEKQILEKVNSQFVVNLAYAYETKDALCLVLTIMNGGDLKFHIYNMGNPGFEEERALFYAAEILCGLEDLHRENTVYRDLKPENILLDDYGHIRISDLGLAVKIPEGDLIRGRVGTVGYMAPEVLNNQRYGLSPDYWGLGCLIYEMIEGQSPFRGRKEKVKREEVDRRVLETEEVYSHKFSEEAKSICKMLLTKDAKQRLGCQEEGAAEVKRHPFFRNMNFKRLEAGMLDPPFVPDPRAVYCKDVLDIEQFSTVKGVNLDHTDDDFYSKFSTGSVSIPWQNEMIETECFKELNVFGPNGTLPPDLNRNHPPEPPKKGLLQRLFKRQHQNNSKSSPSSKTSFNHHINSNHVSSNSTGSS

For `O=C(c1ccc(F)c(F)c1Nc1ccc(I)cc1F)N1CC(O)([C@@H]2CCCCN2)C1` [COBIMETINIB], the IC50 [1] was > 10 µM, the IC50 (Aurora kinase A) was > 10 µM and the IC50 [2] was > 10 µM. For the same molecule, the IC50 [3] was > 10 µM, the IC50 [4] was > 10 µM and the IC50 [5] was > 10 µM. For the same molecule, the IC50 [6] was > 10 µM, the IC50 [7] was > 10 µM and the IC50 [8] was > 10 µM. For the same molecule, the IC50 [9] was > 10 µM, the IC50 [10] was > 10 µM and the IC50 [11] was > 10 µM. For the same molecule, the IC50 [12] was > 10 µM, the inhibition in vivo at 5 mg/kg (MOLM-13) was -6% and the inhibition in vivo at 2.5 mg/kg [13] was 36%. For the same molecule, the inhibition in vivo at 10 mg/kg (NCI-H520) was 21%, the inhibition in vivo at 10 mg/kg (CWR22R) was 82.5% and the Activity (A375.X1) was “Dose-Dependent Effect”. The Activity [14] was 60%, the Activity (COLO-829) was 60% and the Activity (A2058 [15]) was “Active”. The Activity (A-375) was “Active”, the inhibition in vivo at 3 mg/kg (DLD-1) was 47% and the inhibition (888-mel [16]) was “Active”. For the same molecule, the Activity (888-mel [17]) was “Active”, the Activity (A2058 [18]) was “Active” and the Activity (A2058 [19]) was “Active”.
